Consider one compound from ChEMBL document CHEMBL3621164, “Discovery of Triazole CYP11B2 Inhibitors with in Vivo Activity in Rhesus Monkeys” (ACS Med Chem Lett, 2015).

pIC50: −log10 of the molar value.

Data set [1] can be described thus: Oral bioavailability in Sprague-Dawley rat at 2 mg/kg administered through gavage. To be noted: in vivo. The data set is classed as ADME, organism-based.
Data set [2] concerns the target T1, Cytochrome P450 11B1, mitochondrial (Homo sapiens, UniProt P15538).
T1 sequence (P15538 whole entry): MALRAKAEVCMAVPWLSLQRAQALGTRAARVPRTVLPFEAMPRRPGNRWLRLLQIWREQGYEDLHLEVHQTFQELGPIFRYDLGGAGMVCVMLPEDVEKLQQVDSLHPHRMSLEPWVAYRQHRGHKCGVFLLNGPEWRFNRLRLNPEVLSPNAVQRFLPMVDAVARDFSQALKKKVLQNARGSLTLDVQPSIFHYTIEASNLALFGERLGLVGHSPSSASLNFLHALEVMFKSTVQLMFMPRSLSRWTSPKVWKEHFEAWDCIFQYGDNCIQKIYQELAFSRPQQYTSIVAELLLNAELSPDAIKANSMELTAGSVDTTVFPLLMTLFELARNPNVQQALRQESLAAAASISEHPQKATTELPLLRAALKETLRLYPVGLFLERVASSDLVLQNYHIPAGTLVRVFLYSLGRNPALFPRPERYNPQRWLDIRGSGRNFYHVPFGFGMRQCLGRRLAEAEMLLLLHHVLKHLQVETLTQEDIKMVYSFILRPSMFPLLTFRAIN
The data set can be described thus: Inhibition of human CYP11B1 expressed in V79 cells assessed as cortisol level after 3 hrs by HTRF assay in presence of 250 nM 11-deoxycortisol. The data set is classed as cell-based. Background: TR-FRET usually uses a lanthanide donor and a delayed reading to cut background.

The species entered for the next data set is Homo sapiens. The data set can be described thus: Selectivity index, ratio IC50 for human CYP11B1 to IC50 for human CYP11B2. The method, boiled down: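 Ratio of human CYP11B1 IC50 to human CYP11B2 IC50; each IC50 calculated from n ≥ 2 determinations.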
A short description of data set [3]: Intrinsic clearance in Sprague-Dawley rat liver microsomes by LC/MS method. The data set is classed as ADME. Particulars: read-out: CLH. In general terms: Liver microsomes are vesicles of endoplasmic reticulum, rich in cytochrome P450 enzymes.
In data set [4] the target is T2, Cytochrome P450 11B2, mitochondrial (Homo sapiens, UniProt P19099).
T2 sequence (P19099 whole entry): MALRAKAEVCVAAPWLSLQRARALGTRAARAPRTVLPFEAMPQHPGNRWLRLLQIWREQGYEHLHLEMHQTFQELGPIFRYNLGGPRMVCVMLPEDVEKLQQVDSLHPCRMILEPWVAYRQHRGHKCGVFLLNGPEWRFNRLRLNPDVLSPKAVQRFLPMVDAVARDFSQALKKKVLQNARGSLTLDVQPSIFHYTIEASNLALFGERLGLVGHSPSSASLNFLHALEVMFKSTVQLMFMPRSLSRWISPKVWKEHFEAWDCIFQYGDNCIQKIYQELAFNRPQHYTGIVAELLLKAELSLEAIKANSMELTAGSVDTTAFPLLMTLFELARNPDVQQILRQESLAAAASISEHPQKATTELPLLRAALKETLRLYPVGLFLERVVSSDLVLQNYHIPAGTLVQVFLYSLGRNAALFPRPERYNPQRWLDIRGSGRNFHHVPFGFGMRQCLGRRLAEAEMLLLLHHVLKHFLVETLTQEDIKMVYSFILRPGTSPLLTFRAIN
Nature of the data set: Inhibition of human CYP11B2 expressed in V79 cells assessed as aldosterone level after 3 hrs by HTRF assay in presence of 125 nM 11-deoxycorticosterone. The data set is classed as cell-based.

The test system of a further data set is Rattus norvegicus. Nature of the data set: Dose normalized AUC in Sprague-Dawley rat at 2 mg/kg, po administered through gavage. The data set is classed as ADME, organism-based. To be noted: in vivo.
Data set [5] is described as follows: Plasma protein binding in Sprague-Dawley rat. The data set is classed as ADME, cell-free.
A short description of data set [6]: Lipophilicity, log D of the compound by HPLC. The data set is classed as physicochemical. The procedure, abridged:
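Lipophilicity determined experimentally by HPLC.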

The nature of data set [7]: Half life in Sprague-Dawley rat at 2 mg/kg, po administered through gavage by LC/MS/MS method. The data set is classed as ADME, organism-based. Particulars: in vivo.
The nature of data set [8]: Plasma clearance in Sprague-Dawley rat at 2 mg/kg, po administered through gavage by LC/MS/MS method. The data set is classed as ADME, organism-based.

On to `CC(C)(O)c1cncc(-c2ccc3c(c2)CCc2nnc(C(F)(F)F)n2-3)c1`, for which the bioavailability in data set [1] turned out to be 83%. The pIC50 is 5.83 in data set [2] and 6.28 in [4]. Besides, the Ratio IC50 in the data set listed under Homo sapiens stood at 3. In [3], the CLint scaled was < 20 mL/min/kg. Also, in the data set with Rattus norvegicus, the AUC/dose turned out to be 3.87 µM·kg·h/mg. In data set [5], this compound had a fraction unbound of 0.997. In data set [6], this compound yielded a logD of 1.5. In data set [7], this compound had a half-life of 2.9 h. Further, the CL/F in [8] amounted to 10 mL/min/kg.

What is called bioavailability is the share of a dose that reaches the circulation, judged against a reference dose that is usually intravenous. Low values mean little systemic uptake, high ones much systemic uptake. By pIC50 is commonly meant the IC50 on a negative log10 scale, so that one unit is a factor of ten. In general, fraction unbound refers to free concentration divided by total concentration. High values mean weak binding, low ones extensive binding. Broadly, the logD is the decadic logarithm of the distribution of all forms, ionised or not, between an organic phase and buffer at a given pH. Read a high logD as higher lipophilicity. By half-life is commonly meant the time needed for the level to fall by half in the phase considered. By CL/F is commonly meant clearance divided by bioavailability, as obtained after extravascular dosing.
